Apaf-1 act – human Apaf-1 activation; Apaf-1 apoptosome caspase-3 activation, DEVD-Rh110 fluorescence; hits give low values; actives 0.31% (n = 330,000); activity change, negative = activation, % at 20 µM;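 active means activity change at or below -40% at 20 µM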
Target sequence (O14727 whole entry, looked up): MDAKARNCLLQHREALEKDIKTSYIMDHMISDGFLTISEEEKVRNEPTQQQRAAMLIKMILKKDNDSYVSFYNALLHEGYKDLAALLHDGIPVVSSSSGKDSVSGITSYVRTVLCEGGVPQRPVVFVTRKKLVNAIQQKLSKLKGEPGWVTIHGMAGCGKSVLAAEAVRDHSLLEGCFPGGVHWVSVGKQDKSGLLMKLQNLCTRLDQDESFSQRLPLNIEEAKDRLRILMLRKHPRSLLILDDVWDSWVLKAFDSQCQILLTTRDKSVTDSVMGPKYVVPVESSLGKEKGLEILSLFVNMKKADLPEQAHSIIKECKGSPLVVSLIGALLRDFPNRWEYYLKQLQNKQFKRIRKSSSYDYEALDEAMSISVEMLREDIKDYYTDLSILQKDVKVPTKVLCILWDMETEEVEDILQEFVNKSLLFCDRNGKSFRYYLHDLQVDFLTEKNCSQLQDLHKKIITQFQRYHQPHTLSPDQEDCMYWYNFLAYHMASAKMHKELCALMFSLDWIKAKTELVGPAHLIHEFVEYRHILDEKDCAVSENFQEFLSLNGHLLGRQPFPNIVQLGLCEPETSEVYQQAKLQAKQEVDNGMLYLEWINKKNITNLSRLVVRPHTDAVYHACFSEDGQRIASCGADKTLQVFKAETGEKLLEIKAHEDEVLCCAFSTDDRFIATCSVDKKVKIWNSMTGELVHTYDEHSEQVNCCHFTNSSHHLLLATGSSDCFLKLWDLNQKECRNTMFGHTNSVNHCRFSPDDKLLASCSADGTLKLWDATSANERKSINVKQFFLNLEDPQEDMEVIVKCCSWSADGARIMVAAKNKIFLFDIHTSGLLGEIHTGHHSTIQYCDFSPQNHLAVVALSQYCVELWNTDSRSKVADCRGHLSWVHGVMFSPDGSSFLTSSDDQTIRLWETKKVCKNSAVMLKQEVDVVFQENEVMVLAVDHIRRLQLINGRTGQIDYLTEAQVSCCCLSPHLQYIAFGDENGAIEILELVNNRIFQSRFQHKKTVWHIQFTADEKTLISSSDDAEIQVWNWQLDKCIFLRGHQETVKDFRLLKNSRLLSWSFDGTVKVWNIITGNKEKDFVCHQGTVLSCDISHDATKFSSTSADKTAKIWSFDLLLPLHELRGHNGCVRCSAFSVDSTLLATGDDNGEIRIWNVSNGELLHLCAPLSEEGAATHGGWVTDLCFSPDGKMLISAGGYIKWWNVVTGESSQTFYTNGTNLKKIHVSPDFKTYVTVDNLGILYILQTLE
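Assay system – biochemical Apaf-1 apoptosome reconstitution · Medium – 20 mM HEPES buffer, pH 7.5, containing CHAPS and BSA · Incubation – 30 min preincubation, 50 min reaction, room temperature · Measured by – Caspase-3-released Rh110 fluorescence, 540 nm emission, 480 nm excitation · Read-out – Caspase-3 cleavage activity downstream of Apaf-1 activation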
Rh110 interf act – counter-screen for Apaf-1 activators: fluorescence interference; fluorescence interference (activity change), % at 20 µM, hits read low; shares compounds with Apaf-1 act; 980 tested, under 10 active; Rh110 fluorescence interference, quenched caspase reaction, Ex480/Em540; AID 504616;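 active means mean activity change at or below -40% when tested at 20 µM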
Apaf-1 act conf2 – Apaf-1 (human) activation, single-dose confirmed. shares compounds with Apaf-1 act. reconstituted apoptosome caspase-3 activity, DEVD-Rh110 fluorescence; hits give low values. activity change, negative = activation, % at 20 µM. actives 5% (n = 980);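 active means mean activity change at or below -40%, meaning activation of 40% or more, at 20 µM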
Active calls of the source: *; . = no result shown. The list is a sample of the results.

SMILES | Apaf-1 act | Rh110 interf act | Apaf-1 act conf2
CCOC(=O)N1CCN(C(=O)C2CCN(S(=O)(=O)c3ccc(OCC)cc3)CC2)CC1 | -164* | -3 | 18
CCOc1ccc(/C=C2\SC(=S)N(CCCC(=O)NCCCN3CCOCC3)C2=O)cc1 | 42 | . | .
COC(=O)c1sccc1NC(=O)c1c(C)noc1C | -654* | 10 | 5
CCCCCc1cc(=O)oc2c(C(CCN(CC)CC)c3ccc(OC)cc3)c(OC)cc(OC)c12 (stereo unspecified) | 61 | . | .
COc1ccc(NC(=O)CN2CCC(C)CC2)cc1 | -52* | -1 | 3
COc1ccc(OC)c(-c2nn(-c3ccccc3)cc2C(=O)NCC(c2ccco2)N2CCCC2)c1 (stereo unspecified) | -117* | 11 | 14
CC(C)c1ccc(NC(=S)Nc2cccc3ccccc23)cc1 | 84 | . | .
O=C1N=C(N2CCN(Cc3ccccc3)CC2)S/C1=C/c1cccs1 | -408* | 11 | 20
COc1ccc(/C=N/n2c(C)nc3sc(C)c(C)c3c2=O)cc1OC | -145* | 15 | 12
O=C(CSc1nc2ccccc2s1)N/N=C/c1ccco1 | -62* | 0 | 7
Cc1ccc(C)c(NC(=S)NC(NC(=O)OCc2ccccc2)C(Cl)(Cl)Cl)c1 (stereo unspecified) | -41* | 5 | 14
Cc1ccc(N2CCN(S(=O)(=O)c3cccs3)CC2C)cc1 (stereo unspecified) | 62 | . | .
COc1ccc(-c2sc3ccccc3c2-c2ccc(OCCN3CCCCC3)cc2)cc1 | 55 | . | .
Cc1ccc(N2CC(C(=O)N3CCC(C(=O)Nc4nnc(C(C)(C)C)s4)CC3)CC2=O)cc1 (stereo unspecified) | -384* | 10 | 12
C[n+]1cccc2c(Br)ccc([O-])c21 | 98 | . | .
CC(=O)Nc1ccc(NC2=C/C(=N/S(=O)(=O)c3cccs3)c3ccccc3C2=O)cc1 | 90 | . | .
COc1ccc(C(=O)c2ccc3oc(-c4ccc(OC)cc4)c(C#CCCO)c3c2)cc1 | -65* | 10 | -16
O=C(O)CC1S/C(=N/N=C/c2ccc(-c3ccccc3[N+](=O)[O-])o2)NC1=O (stereo unspecified) | 73 | . | .
CCC(CC)c1nnc(NC(=O)CN2C(=O)c3ccccc3C2=O)s1 | 87 | . | .
COc1cc(/C=N/N=C(N)N)ccc1OCc1ccc(Cl)cc1 | 40 | . | .
COc1ccccc1Nc1cc2cc(Br)ccc2c(=O)[nH]1 | 97 | . | .
C=C(C)C(=O)Nc1cccc(C2=NOC3(C2)C[C@@H](C(N)=O)N(C(=O)CC(c2ccccc2)c2ccccc2)C3)c1 (stereo partly specified) | -107* | 14 | -36
CC(=O)Nc1cc(OC(C)=O)c2nonc2c1OC(C)=O | 98 | . | .
CN(C)S(=O)(=O)N1CCCN(S(=O)(=O)N(C)C)CC1 | -313* | 0 | 14
COC(=O)c1nn(-c2ccc(OC)cc2)c(=O)cc1Sc1ccc(C)cc1 | -333* | -4 | 12
SMILES | Apaf-1 act | Rh110 interf act | Apaf-1 act conf2
COc1ccc2ccccc2c1C(O)c1nccn1C (stereo unspecified) | 41 | . | .
CN(C)CCCNC(=O)C[C@H]1C[C@H](C(=O)N2CCCCC2)[C@@]2(CCc3ccccc3)c3[nH]c4ccc(Cl)cc4c3CCN2C1=O | 74 | . | .
CC(C)C[C@H]1CN=C(Nc2ccccc2)N1CC1CCC(C(C)(C)C)CC1 (stereo partly specified) | 56 | . | .
O=C1C(c2ccccc2)=[N+]([O-])c2ccccc21 | 85 | . | .
Cc1cc(NC(=O)CCC(=O)N(CC(=O)NCC2CCCO2)Cc2ccc(F)cc2)no1 (stereo unspecified) | -45* | -2 | 2
Cc1cc2cc(CNC(=O)NC3CCCCC3)ccc2n1C | 51 | . | .
COc1ccc(C(=O)Nc2nc3c(s2)Cc2cc(OC)ccc2-3)cc1 | 97 | . | .
COc1cc2[nH]c(C(=O)NN)c(N)c2cc1OC | 48 | . | .
CCCCCc1cc(=O)oc2c(C(CCN3CCCC(C)C3)c3cc(OC)c(OC)c(OC)c3)c(OC)cc(OC)c12 (stereo unspecified) | 60 | . | .
CC(C)CCC(C)N=Cc1c(O)n(Cc2ccccc2)c(=O)c2ccccc12 (stereo unspecified) | 60 | . | .
Cc1cccn2c(=O)c3cc(C(=O)NC4CCCCC4)c(=N)n(Cc4ccccc4)c3nc12 | 57 | . | .
CC(C)=CCC/C(C)=C/CNC(=O)C[C@H]1C[C@H](C(=O)N2CCOCC2)[C@@]2(C)c3[nH]c4cc(-c5ccco5)ccc4c3CCN2C1=O | 44 | . | .
COc1ccc(CC(=O)N(C)CC(=O)Nc2ccccc2C(F)(F)F)cc1S(=O)(=O)N1CCOCC1 | 46 | . | .
COc1ccc(-c2cc(=O)oc3cc(OCC(=O)Nc4ccc(CCO)cc4)ccc23)cc1 | -55* | 0 | -20
COc1cc2sc3cc(NCC[C@@H]4CCCN4C)ccc3c(=O)c2cc1OC | 55 | . | .
O=c1[nH]c2ccc(S(=O)(=O)Nc3ccc(-c4nnc5n4CCCCC5)cc3)cc2o1 | -154* | 6 | 16
CC1(c2ccccc2)NC(=O)N(NC(=O)CSc2n[nH]c(N)n2)C1=O (stereo unspecified) | -279* | 1 | 2
O=C(N/N=C/c1ccc(-c2ccccc2[N+](=O)[O-])o1)c1cncc(Br)c1 | 81 | . | .
Cc1ccc(C)c(S(=O)(=O)NCc2ccc(C(=O)N3CCOCC3)cc2)c1 | -47* | 8 | 11
CC(=O)c1cc(O)c2ccccc2c1O | 58 | . | .
C#CCOCCOCCOCCNc1nc(N2CCN(C(=O)CCCCCCCCCCNC(=O)[C@H](CO)n3cc(CCCSC)nn3)CC2)nc(N2CCN(C(=O)CCCCCCCCCCNC(=O)[C@H](CCCCN)n3cc(CCO)nn3)CC2)n1 | 74 | . | .
CC(=O)c1ccc(NC(=O)c2ccc3nc(-c4ccco4)c(-c4ccco4)nc3c2)cc1 | 52 | . | .
Cc1c(CCOC(=O)c2ccc(Cl)cc2Cl)sc[n+]1CC(=O)c1ccccc1 | 56 | . | .
CC(C)(C)OC(=O)[C@H](Cc1ccccc1)NC(=O)c1nc[nH]c1C(=O)N[C@@H](CCCCN)C(=O)OC(C)(C)C | 51 | . | .
O=c1cc(-c2cccc([N+](=O)[O-])c2)[nH][nH]1 | 68 | . | .
SMILES | Apaf-1 act | Rh110 interf act | Apaf-1 act conf2
CCCCCCCCNC(C)C(O)c1ccc(SC(C)C)cc1 (stereo unspecified) | 58 | . | .
COc1ccccc1OCC(=O)NCC1CCCN(C(=O)c2ccccc2SC)C1 (stereo unspecified) | 51 | . | .
CC1(C)Nc2ccc(O)cc2-c2c1ssc2=S | 51 | . | .
COc1ccc(S(=O)(=O)N2CCCCCC2)cc1C(=O)NCCc1ccccc1 | 47 | . | .
CCCCCCCCCCCCCCCC[n+]1ccc(/C=N/O)cc1 | 80 | . | .
CN(C)c1cccc2cccc(N(C)C)c12 | 89 | . | .
CC(=O)N1CCN(c2ccc(NCc3ccc(-c4cccc(Cl)c4)o3)cc2)CC1 | 43 | . | .
COc1ccccc1C(CNC(=O)c1ccc(S(=O)(=O)NCc2ccco2)cc1)N(C)C (stereo unspecified) | -53* | 12 | 6
CCO/C=C1/C(=O)N(C)C(=O)c2cc(OC)ccc21 | 47 | . | .
Nc1ccnc(C(F)(F)F)c1C(=O)c1ccccc1 | -43* | 7 | 0
CCN1CCN(S(=O)(=O)c2ccc(Cl)c(C(=O)N(C)Cc3cccs3)c2)CC1 | 58 | . | .
COCCNC(=O)c1cc2nc(-c3ccccc3)cc(C)n2n1 | -169* | 12 | 14
O=C1C(N2CCOCC2)=C(n2nnc3ccccc32)C(=O)c2ccccc21 | 94 | . | .
COc1ccc(-c2cc(=O)[nH][nH]2)cc1OC | 77 | . | .
O=C(CSc1ncnc2ccccc12)Nc1cccc(S(=O)(=O)N2CCCC2)c1 | -43* | 2 | 1
